Experimental findings from ChEMBL document CHEMBL2040798, “One-pot synthesis of novel isoindoline-1,3-dione derivatives bearing 1,2,4-triazole moiety and their preliminary biological evaluation” (Eur J Med Chem, 2012) are described below.

One assay deals with Pyricularia grisea. Kind of assay: Growth inhibition of Phyricularia oryzae Cav. at 150 mg/mL after 48 hrs by mycelium growth rate method. Details: dose or concentration left out as unconfirmed. Conditions: read-out: GI. It is filed as functional.
Assay [1] deals with HepG2. Kind of assay: Cytotoxicity against human HepG2 cells after 48 hrs by MTT assay. It counts as functional, cell-based. Conditions: HepG2, 48 h. Put shortly: (§1)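 MTT assay. Cells kept in DMEM with 10% FBS. HepG2 seeded at 1 × 10^4 cells/well; A549, PC-3M and MKN45 at 1.6 × 10^4 cells/well. Attachment 24 h at 37 °C. Compounds diluted in medium from 10 mM DMSO stocks; 0.1% DMSO served as negative control. Exposure 48 h at 37 °C, then MTT for 3 h. Formazan dissolved in DMSO and read at 570 nm. IC50 from a concentration series; mean of three independent experiments.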

For assay [2], the system named is A549. Kind of assay: Cytotoxicity against human A549 cells after 48 hrs by MTT assay. Conditions: A549, 48 h. It is filed as functional, cell-based. Put shortly: as §1
Assay [3] is described as follows: Cytotoxicity against human PC3M cells after 48 hrs by MTT assay. It is filed as functional, cell-based. Conditions: PC-3M. In outline:
as §1

Another assay relates to MKN-45. Kind of assay: Cytotoxicity against human MKN45 cells after 48 hrs by MTT assay. It counts as functional, cell-based. Conditions: MKN-45, 48 h. Put shortly: as §1
For assay [4], the system named is A549. Kind of assay: Ratio of Fluorouracil IC50 to compound IC50 for human A549 cells. It is filed as functional.
In assay [5] the test system is HepG2. Kind of assay: Ratio of Fluorouracil IC50 to compound IC50 for human HepG2 cells. It is filed as functional.
For assay [6], the system named is HepG2. Kind of assay: Cell cycle arrest in human HepG2 cells assessed as Sub-G0 phase cells at 4 uM after 24 hrs by flow cytometry (reference value: 2.48%). It is filed as functional.
Assay [7] deals with HepG2. Kind of assay: Cell cycle arrest in human HepG2 cells assessed as G0/G1 phase cells at 4 uM after 24 hrs by flow cytometry (reference value: 54.65%). It is filed as functional.
The subject of assay [8] is HepG2. Kind of assay: Cell cycle arrest in human HepG2 cells assessed as S phase cells at 4 uM after 24 hrs by flow cytometry (reference value: 29.84%). It is filed as functional.
Assay [9] has as its system HepG2. Kind of assay: Cell cycle arrest in human HepG2 cells assessed as G2/M phase cells at 4 uM after 24 hrs by flow cytometry (reference value: 16.38%). It counts as functional.
Assay [10] has as its system HepG2. Kind of assay: Cell cycle arrest in human HepG2 cells assessed as Sub-G0 phase cells at 8 uM after 24 hrs by flow cytometry (reference value: 2.48%). It is filed as functional.
Assay [11] concerns HepG2. Briefly: Cell cycle arrest in human HepG2 cells assessed as G0/G1 phase cells at 8 uM after 24 hrs by flow cytometry (reference value: 54.65%). It is filed as functional.
Assay [12] concerns HepG2. Briefly: Cell cycle arrest in human HepG2 cells assessed as S phase cells at 8 uM after 24 hrs by flow cytometry (reference value: 29.84%). It is filed as functional.
The test system of assay [13] is HepG2. Kind of assay: Cell cycle arrest in human HepG2 cells assessed as G2/M phase cells at 8 uM after 24 hrs by flow cytometry (reference value: 16.38%). It counts as functional.
Assay [14] concerns HepG2. Briefly: Cell cycle arrest in human HepG2 cells assessed as Sub-G0 phase cells at 16 uM after 24 hrs by flow cytometry (reference value: 2.48%). It is filed as functional.
For assay [15], the system named is HepG2. Kind of assay: Cell cycle arrest in human HepG2 cells assessed as G0/G1 phase cells at 16 uM after 24 hrs by flow cytometry (reference value: 54.65%). It counts as functional.
The test system of assay [16] is HepG2. Kind of assay: Cell cycle arrest in human HepG2 cells assessed as S phase cells at 16 uM after 24 hrs by flow cytometry (reference value: 29.84%). It is filed as functional.
Assay [17] concerns HepG2. Briefly: Cell cycle arrest in human HepG2 cells assessed as G2/M phase cells at 16 uM after 24 hrs by flow cytometry (reference value: 16.38%). It counts as functional.
For assay [18], the system named is HepG2. Briefly: Induction of apoptosis in human HepG2 cells after 24 hrs by flow cytometry. It is filed as functional, cell-based.

As for `COc1cc(-c2nnc(SCC(=O)c3ccc(C)cc3)n2N2C(=O)c3ccccc3C2=O)cc(OC)c1OC`, the inhibition of growth in the assay with Pyricularia grisea was less than 50%. For the same compound, the IC50 was determined as 9.44 µM in the assay on HepG2 [1], 6.76 µM in the assay on A549 [2], 11.7 µM in [3] and 9.62 µM with MKN-45. For the same compound, the “Ratio IC50” value in the assay on A549 [4] and in the assay on HepG2 [5] was 4 in each case. In addition, the Activity is given as 15.05% with HepG2 [6]; 40.73% with HepG2 [7]; 25.41% in the assay on HepG2 [8]; 14.4% in the assay on HepG2 [9]; 29.22% in the assay on HepG2 [10]; 37.45% in the assay on HepG2 [11]. Moreover, the Activity in the assay on HepG2 [12] was determined as 17.5%; in the assay on HepG2 [13], 11.38%; in the assay on HepG2 [14], 32.58%; in the assay with HepG2 [15], 36.7%; in the assay on HepG2 [16], 21.07%; with HepG2 [17] it was 6.31%. The Activity result with HepG2 [18] is “Dose-dependent effect”.
Turning to `COc1cc(-c2nnc(SCC(=O)c3ccccc3)n2N2C(=O)c3ccccc3C2=O)cc(OC)c1OC`, the inhibition of growth in the assay on Pyricularia grisea is no less than 60%. In addition, the IC50 in the assay with HepG2 [1] was 171 µM; in the assay with A549 [2], greater than 200 µM; in assay [3] it was greater than 200 µM; with MKN-45, greater than 200 µM.
On to `COc1cc(-c2nnc(SCC(=O)c3ccc(Cl)cc3)n2N2C(=O)c3ccccc3C2=O)cc(OC)c1OC`, for which the inhibition of growth in the assay on Pyricularia grisea is less than 50%. Also, the half-inhibitory concentration (IC50) is 22 µM in the assay on HepG2 [1], 9.03 µM with A549 [2], 20.7 µM in [3] and 26.6 µM in the assay on MKN-45.
